Values belong to the compound of their own block, whether it stands above or below them. Activity calls are given as the source filed them. No cut-off for these calls is given here.
Legend:
[1] = molecular target: Voltage-gated L-type calcium channel (Rattus norvegicus, UniProt P22002+Q02485+P27732); assay: Affinity to bind dihydropyridine receptor (DHP receptor) by inhibiting the radioligand [3H]nitrendipine; format: protein assay
Method in brief: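 [3H]nitrendipine displacement, rat brain cortical membranes. Each compound first screened at 1000 nM; if inhibition exceeded 40%, a four- to seven-point curve with unlabeled compound was run. IC50 generally mean of two experiments, each in triplicate. ">1000 nM" means under 40% inhibition of control binding at 1000 nM.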

[2] = organism: Rattus norvegicus; assay: Compound was tested for the cardiovascular activity in isolated rat heart. Value represents the concentration producing 25% increase in CF (cardiac flow); NA indicates not active; format: functional
Method in brief: (§1)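 Isolated Langendorff-perfused rat heart. Coronary flow (CF), LV +dP/dtmax and heart rate recorded during exposure to test agent. Value is the concentration giving a 25% rise in CF or in LV +dP/dtmax, mean ± SE. At least two hearts per compound.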

[3] = organism: Rattus norvegicus; assay: Compound was tested for the cardiovascular activity in isolated rat heart. Value represents the concentration producing 25% increase in LV + dP/dtmax; NA indicates not active; format: functional; method in brief: as §1
[4] = organism: Rattus norvegicus; assay: Cardiovascular activity in isolated rat heart, concentration producing 25% increase in CF (cardiac flow).; format: functional; method in brief: as §1
[5] = organism: Rattus norvegicus; assay: Cardiovascular activity in isolated rat heart, concentration producing 25% increase in LV + dP/dtmax.; format: functional; method in brief: as §1
[6] = organism: Oryctolagus cuniculus; assay: Vasorelaxant effect at a concentration of 10e-4 M on rabbit aortic rings previously contracted with 1.0 uM Norepinephrine.; format: functional, Aorta; parameters: unit not given here
Method in brief: (§2)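 Rabbit aortic rings precontracted with 50 mM KCl or 1.0 μM norepinephrine, then exposed to increasing concentrations of test agent. Relaxation recorded at each concentration.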

[7] = organism: Oryctolagus cuniculus; assay: Vasorelaxant effect at a concentration of 10e-4 M on rabbit aortic rings previously contracted with 50 mM KCl.; format: functional, Aorta; parameters: unit not given here; method in brief: as §2
[8] = organism: Oryctolagus cuniculus; assay: Vasorelaxant effect at a concentration of 10e-5 M on rabbit aortic rings previously contracted with 1.0 uM Norepinephrine.; format: functional, Aorta; parameters: unit not given here; method in brief: as §2
[9] = organism: Oryctolagus cuniculus; assay: Vasorelaxant effect at a concentration of 10e-5 M on rabbit aortic rings previously contracted with 50 mM KCl.; format: functional, Aorta; parameters: unit not given here; method in brief: as §2
[10] = organism: Oryctolagus cuniculus; assay: Vasorelaxant effect at a concentration of 10e-6 M on rabbit aortic rings previously contracted with 1.0 uM Norepinephrine.; format: functional, Aorta; parameters: unit not given here; method in brief: as §2
[11] = organism: Oryctolagus cuniculus; assay: Vasorelaxant effect at a concentration of 10e-6 M on rabbit aortic rings previously contracted with 50 mM KCl.; format: functional, Aorta; parameters: unit not given here; method in brief: as §2
[12] = organism: Oryctolagus cuniculus; assay: Vasorelaxant effect at a concentration of 10e-7 M on rabbit aortic rings previously contracted with 1.0 uM Norepinephrine.; format: functional, Aorta; parameters: unit not given here; method in brief: as §2
[13] = organism: Oryctolagus cuniculus; assay: Vasorelaxant effect at a concentration of 10e-7 M on rabbit aortic rings previously contracted with 50 mM KCl.; format: functional, Aorta; parameters: unit not given here; method in brief: as §2
[14] = organism: Rattus norvegicus; assay: Compound was tested for its effect on coronary vasodilator in isolated rat hearts.; format: functional
Method in brief: (§3)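 Coronary vasodilation and ventricular contractility measured in isolated Langendorff-perfused rat hearts. EC25 (concentration raising the parameter by 25%) given as mean ± SEM of four to six hearts.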

[15] = organism: Rattus norvegicus; assay: Compound was tested for its effect on ventricular cantractility in isolated rat hearts.; format: functional, Cardiac ventricle; method in brief: as §3
[16] = organism: Oryctolagus cuniculus; assay: Vasorelaxant effect at a concentration of 10e-10 M on rabbit aortic rings previously contracted with 1.0 uM Norepinephrine.; format: functional, Aorta
Method in brief: (§4)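 They were then exposed to increasing concentrations of the test agent, and relaxation of the precontraction was recorded as calcium channel blocking activity.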

[17] = organism: Oryctolagus cuniculus; assay: Vasorelaxant effect at a concentration of 10e-10 M on rabbit aortic rings previously contracted with 50 mM KCl.; format: functional, Aorta; method in brief: as §4
[18] = organism: Oryctolagus cuniculus; assay: Vasorelaxant effect at a concentration of 10e-8 M on rabbit aortic rings previously contracted with 1.0 uM Norepinephrine.; format: functional, Aorta; method in brief: as §2
[19] = organism: Oryctolagus cuniculus; assay: Vasorelaxant effect at a concentration of 10e-8 M on rabbit aortic rings previously contracted with 50 mM KCl.; format: functional, Aorta; method in brief: as §2
[20] = organism: Oryctolagus cuniculus; assay: Vasorelaxant effect at a concentration of 10e-9 M on rabbit aortic rings previously contracted with 1.0 uM Norepinephrine.; format: functional, Aorta; method in brief: as §2
[21] = organism: Oryctolagus cuniculus; assay: Vasorelaxant effect at a concentration of 10e-9 M on rabbit aortic rings previously contracted with 50 mM KCl.; format: functional, Aorta; method in brief: as §2

Structure (SMILES): CCO/C(O)=C1\C(C[S+]([O-])c2ccncc2)=NC(C)=C(C#N)C1c1ccccn1 (configuration not stated)
IC50 [1]: > 1000 nM
EC25 [2]: inactive
EC25 [3]: inactive

Structure (SMILES): CCOC(=O)C1=C(C[S+]([O-])c2ccccc2)NC(C)=C(C#N)C1c1cccc([N+](=O)[O-])c1 (stereo in doubt; 32b)
EC25 [2]: inactive

Structure (SMILES): CCO/C(O)=C1\C(CS(=O)(=O)c2ccncc2)=NC(C)=C(C#N)C1c1ccccn1 (configuration not stated)
IC50 [1]: > 1000 nM
EC25 [2]: inactive
EC25 [3]: inactive

Structure (SMILES): CCO/C(O)=C1\C(C[S+]([O-])c2ccccc2F)=NC(C)=C(C#N)C1c1ccccc1C(F)(F)F (configuration not stated)
IC50 [1]: > 1000 nM
EC25 [4]: 0.36 µM
EC25 [5]: 0.93 µM

Structure (SMILES): CCO/C(O)=C1\C(CS(=O)(=O)c2ccc(Cl)cc2)=NC(C)=C(C#N)C1c1ccccc1C(F)(F)F (configuration not stated)
IC50 [1]: 91 nM
EC25 [4]: 0.55 µM
EC25 [3]: inactive

Structure (SMILES): CCOC(=O)C1=C(CS(=O)(=O)c2ccncc2)NC(C)=C(C#N)C1c1ccccc1C(F)(F)F (stereo in doubt; 54B)
EC25 [14]: 1.622 µM
EC25 [15]: 0.888 µM

Structure (SMILES): CCOC(=O)C1=C(C[S+]([O-])c2ccccc2)NC(C)=C(C#N)C1c1ccccc1C(F)(F)F (stereo in doubt; 29b)
IC50 [1]: 2800 nM
EC25 [4]: 1.3 µM
EC25 [5]: 0.17 µM

Structure (SMILES): CCO/C(O)=C1\C(CS(=O)(=O)c2ccc(OC)cc2)=NC(C)=C(C#N)C1c1ccccc1C(F)(F)F (configuration not stated)
IC50 [1]: 109 nM
EC25 [4]: 0.3 µM
EC25 [5]: inactive

Structure (SMILES): COC(=O)C1=C(C)NC(C)=C(C(=O)OC)C1c1ccccc1[N+](=O)[O-] [NIFEDIPINE]
Vasorelaxant effect [16]: -1
Vasorelaxant effect [17]: -3.1
Vasorelaxant effect [8]: 6.1
Vasorelaxant effect [9]: 92.6
Vasorelaxant effect [10]: 3.5
Vasorelaxant effect [11]: 89.4
Vasorelaxant effect [12]: 1
Vasorelaxant effect [13]: 65.8
Vasorelaxant effect [18]: -1.1
Vasorelaxant effect [19]: 24.7
Vasorelaxant effect [20]: -1.2
Vasorelaxant effect [21]: -1.7

Structure (SMILES): CC1=C(C#N)C(c2ccccc2C(F)(F)F)/C(=C(\O)OCCN2CCCCC2)C(C[S+]([O-])c2ccccc2)=N1 (configuration not stated)
IC50 [1]: > 1000 nM
EC25 [2]: inactive
EC25 [3]: inactive

Further lines, with some results ahead:

IC50 [1]: 390 nM
Structure (SMILES): CC1=C(C#N)C(c2ccccc2C(F)(F)F)/C(=C(\O)OC(C)C)C(CS(=O)(=O)c2ccccc2)=N1 (configuration not stated)
EC25 [4]: <0.1 µM
EC25 [5]: inactive

IC50 [1]: 580 nM
Structure (SMILES): C=CCO/C(O)=C1\C(CS(=O)(=O)c2ccccc2)=NC(C)=C(C#N)C1c1ccccc1C(F)(F)F (configuration not stated)
EC25 [4]: <0.1 µM
EC25 [5]: 0.3 µM

IC50 [1]: 205 nM
Structure (SMILES): CCO/C(O)=C1\C(CSc2ccc(NC(C)=O)cc2)=NC(C)=C(C#N)C1c1ccccc1C(F)(F)F (configuration not stated)
EC25 [4]: 0.26 µM
EC25 [5]: inactive

IC50 [1]: 250 nM
Structure (SMILES): CC1=C(C#N)C(c2ccccc2C(F)(F)F)/C(=C(\O)OC(C)C)C(CSc2ccccc2)=N1 (configuration not stated)
Vasorelaxant effect [6]: 9
Vasorelaxant effect [7]: 74
Vasorelaxant effect [8]: 8
Vasorelaxant effect [9]: 30
Vasorelaxant effect [10]: -2
Vasorelaxant effect [11]: 2
Vasorelaxant effect [12]: -1
Vasorelaxant effect [13]: 0

IC50 [1]: > 1000 nM
Structure (SMILES): CO/C(O)=C1\C(C[S+]([O-])c2ccccc2)=NC(C)=C(C#N)C1c1ccccc1C(F)(F)F (configuration not stated)
EC25 [4]: 1.48 µM
EC25 [5]: 0.26 µM

From ChEMBL document CHEMBL1125592, “Calcium channel blocking and positive inotropic activities of ethyl 5-cyano-1,4-dihydro-6-methyl-2-[(phenylsulfonyl)methyl]-4-aryl-3- pyridine-carboxylate and analogues. Synthesis and structure-activity relationships” (J Med Chem, 1991)
